Measurements from different studies.
Lines come from different studies, so protocols differ.

host	medium	route	dose	notes	half-life	Compound
female C57BL/6 mouse	plasma	intravenous	0.4 mg/kg		46.2 min	Nc1ncn([C@H]2C[C@H](O)[C@@H](CO)O2)c(=O)n1
male CD-1 mouse	brain	subcutaneous			50.4 min	COc1cc(C(=O)OCCCN2CCCN(CCCOC(=O)c3cc(OC)c(OC)c(OC)c3)CC2)cc(OC)c1OC
male C57BL/6 mouse	plasma	oral	10 mg/kg		15 to 27 min	CC(C)(C)OC(=O)NNc1nc2nonc2nc1Nc1ccccc1F
male CD-1 mouse	plasma	oral	30 mg/kg		131 min	CC1=NN(/C(=N/c2nnc(C)s2)Nc2ccc(C)c(C)c2)C(c2cc(F)c(F)c(F)c2)S1 (stereo not shown)
male C57BL/6 mouse	brain	intraperitoneal	10 mg/kg		128 min	CCOC(=O)c1cc(Cl)cc(NC(=O)c2sc(Cl)cc2S(=O)(=O)N(C)c2ccc(OCC)c(OC)c2)c1
male CD-1 mouse	plasma	intravenous	1 mg/kg		7.56 min	O=[N+]([O-])c1ccc(-c2ccc(O)cc2)c2cccnc12
male Kunming mouse	lung	oral	20 mg/kg		36 min	CC(=O)O[C@@]12CO[C@@H]1C[C@H](O)[C@@]1(C)C(=O)[C@H](O)C3=C(C)[C@@H](OC(=O)[C@H](O)[C@@H](NC(=O)OC(C)(C)C)c4ccccc4)C[C@@](O)([C@@H](OC(=O)c4ccccc4)[C@H]21)C3(C)C
male C57BL/6 mouse	plasma	oral	10 mg/kg		> 900 min	FC(F)(F)c1nc2c(-c3cc(Cl)cc(Cl)c3)ccnc2[nH]1
CD-1 mouse	plasma	intravenous	3 mg/kg		340 min	CN1CCN(C(=O)[C@H](CCCN[C@@H]2C[C@H]2c2ccc(F)cc2)NC(=O)c2ccc(-n3ccnn3)cc2)CC1
female C57BL/6 mouse	plasma	intraperitoneal	10 mg/kg		~33 min	CC(C(=O)Nc1c(F)cccc1F)N1CCN(c2ccccc2)CC1 (stereo not shown)
mouse	plasma	intraperitoneal	15 mg/kg	single dose	145 min	CCN1CCN(Cc2ccc(NC(=O)c3ccc(C)c(NC(=O)c4cncc(-c5cccs5)c4)c3)cc2C(F)(F)F)CC1
male C57BL/6 mouse	plasma	intraperitoneal	10 mg/kg		28.1 min	CCOc1ccc(N(C)S(=O)(=O)c2cc(Cl)sc2C(=O)Nc2cc(Cl)cc(C(=O)O)c2)cc1OC
male C57BL/6 mouse	plasma	intraperitoneal	50 mg/kg	single dose	90 min	COc1cc2c(NC3CCN(CCCC(=O)NCCCCCCCCCCCC(=O)N[C@H](C(=O)N4C[C@H](O)C[C@H]4C(=O)NCc4ccc(-c5scnc5C)cc4)C(C)(C)C)CC3)nc(N3CCC(F)(F)CC3)nc2cc1OCCCN1CCCC1
